Assay outcomes as filed in PubChem BioAssay.
FXIIa inh 1536: human FXIIa protease inhibitors, primary screen, biochemical, 1536-well. inhibition, % at 5 µM. 220,000 tested, 0.3% active. Coagulation factor XII (Homo sapiens), P00748. purified FXIIa, Boc-QGR-AMC fluorogenic substrate, 2 h; in the data active = inhibition above about 40%
AHR activator: AHR activators, primary screen, cell-based, luminescence, luciferase reporter, human. AHR-responsive luciferase reporter cells. AID 2796, 2010. activation, % at 5 µM. 320,000 tested, 2.5% active; in the data active = activation above about 47%
FXIa inh 1536: human FXIa protease inhibitors, primary screen, biochemical, 1536-well | Coagulation factor XI (Homo sapiens), P03951 | purified FXIa, Boc-Glu-Ala-Arg-AMC fluorogenic substrate | inhibition, % at 5 µM | 220,000 tested, 0.14% active | AID 798, 2007;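 active = inhibition of at least 40%; inactive = inhibition below 40%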;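 note: fluorescence of freed AMC excited at 355 nm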
thrombin 1536: human alpha-thrombin inhibitors, primary screen, counter-screen for coagulation protease inhibitor project, biochemical, 1536-well, fluorogenic AMC substrate; Boc-VPR-AMC fluorogenic substrate cleavage; inhibition, % at 5 µM; AID 1046, 2008; 220,000 tested, 0.26% active; Prothrombin (Homo sapiens), P00734;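 active = inhibition at or above 40%; inactive = inhibition below 40%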
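Material: human alpha-thrombin protein. Incubation: reaction at ambient temperature. Technique: fluorescence of released AMC, ex 355 nm, em 460 nm. Control set: no-compound enzyme wells and no-enzyme blanks. Also added: Boc-VPR-AMC substrate, 15 µM final. Buffer or medium: pH 7.5 Tris (50 mM) with NaCl 150 mM, Tween 20 0.05%.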
hK5 inh: human KLK5 protease inhibitors, primary screen, biochemical, 1536-well. Kallikrein-5 (Homo sapiens), Q9Y337. recombinant hK5, fluorogenic AMC substrate cleavage. inhibition, % at 5 µM. 210,000 tested, 0.59% active. AID 873, 2007;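 active = inhibition of 40% or more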
STAT3 act-1: IL-6 driven STAT3 reporter potentiators, primary screen, U3A cells, luciferase, luminescence, MLSCN library; IL-6 STAT3-luciferase reporter; 100% = signal with IL-6 EC80 alone; activation (% of control), % at 5.6 µM; 190,000 tested, 0.91% active; AID 871, 2007;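 active = activation above the screen-wide mean of compound activation plus 3 SD, cut at about 130% in these data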
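Material: human STAT1-deficient U3A cells with stable STAT3-luciferase reporter / Probe or stimulus: IL-6 stimulus at 33 ng/mL final / Schedule: 1 h compound pre-exposure, 6 h IL-6 stimulation, 37 °C / Technique: luminescence / Read-out basis: percent of IL-6-only median luminescence / Control set: IL-6-only high control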
STAT3 act-2: STAT3 reporter potentiators, retest of hits, confirmation, U3A cells, luciferase, luminescence. 1,200 tested, 64% active. potentiation (% of control), % at 5.7 µM. shares compounds with STAT3 act-1. AID 1267, 2008. IL-6 potentiation; U3A cells lack STAT1; 100 means same as IL-6 alone;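 active = percent activation of the STAT3 luciferase reporter above a set limit taken from the earlier primary screen, cut at about 130% in these data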
NFkB act STAT3ct: NF-kB reporter activators in human cells, counter-screen for STAT3 activator project; shares compounds with STAT3 act-1; NF-kappaB reporter activation; activation (% of control), % at 5.7 µM; AID 1309, 2008; 1,200 tested, 11% active; in the data active = activation above about 120%;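 note: reporter induced by TNF-alpha stimulation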
STAT1 act: STAT1 reporter activators, IFN-gamma induced, counter-screen for STAT3 activator project, cell-based, NIH 3T3, luciferase luminescence; 1,200 tested, 13% active; shares compounds with STAT3 act-1; activation (% of control), % at 5.7 µM; NIH 3T3 STAT1-luciferase reporter;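 active = activation above the solvent-only control well mean plus 3 SD, set per screening run, cut at about 120% in these data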
Large screens that a line does not name were inactive (follow-up assays come after a bar, where shown). Most compounds without a hit are left out; they make up all but 3.5% or so of the library.

COc1cc(OC)c(-c2nc3ccccc3s2)cc1OC	STAT3 act-1 149 | STAT3 act-2 154 | NFkB act STAT3ct inactive | STAT1 act inactive
CC(C)(C)OC(=O)N[C@H](/C=C/c1ccccc1)C(=O)OC(C)(C)C	none (no result: FXIIa inh 1536, FXIa inh 1536, thrombin 1536, hK5 inh, STAT3 act-1)
O=C(Nc1ccccc1)Nc1cccc2cccnc12	AHR activator 71, STAT3 act-1 150 | STAT3 act-2 147 | NFkB act STAT3ct 136 | STAT1 act 152
O=c1[nH]n(Cc2ccccc2)c2ccccc12	none (no result: FXIIa inh 1536, FXIa inh 1536, thrombin 1536, hK5 inh, STAT3 act-1)
Cc1cccc(C)c1NC1=NC2(CCCCC2)N=C(N)N1	none
N#C/C(=C\Nc1ccc2cn[nH]c2c1)c1nc(-c2ccc(Cl)cc2)cs1	AHR activator 52, STAT3 act-1 148 | STAT3 act-2 inactive | NFkB act STAT3ct inactive | STAT1 act inactive
CCOC(=O)c1cc2sccc2n1CC(=O)O	none
Cc1ccc(CNC(=O)C2CC(c3ccccc3[N+](=O)[O-])=NO2)cc1 (stereo unspecified)	STAT3 act-1 156.1 | STAT3 act-2 174.2 | NFkB act STAT3ct inactive | STAT1 act inactive
O=C(O)c1cc([N+](=O)[O-])ccc1N1CCCCC1	none
COc1cccc(OC)c1C(=O)Nc1cccc(-c2nc3ccccc3[nH]2)c1	none
O=C(O)CSc1c[nH]c2ccccc12	STAT3 act-1 150.6 | STAT3 act-2 inactive | NFkB act STAT3ct inactive | STAT1 act inactive
CCNc1nc(NC(C)(C)C)nc(SC(C(C)=O)C(C)=O)n1	STAT3 act-1 140.5 | STAT3 act-2 inactive | NFkB act STAT3ct inactive | STAT1 act inactive
CC(=O)/C(N=Nc1cc(C)ccc1O)=C(\C)O	AHR activator 56, STAT3 act-1 149 | STAT3 act-2 150 | NFkB act STAT3ct inactive | STAT1 act inactive
C[C@H](NC(=O)[C@@H]1CSC2c3ccccc3C(=O)N21)C(=O)NCc1c(F)cccc1Cl (stereo partly specified)	none (no result: FXIIa inh 1536, FXIa inh 1536, thrombin 1536, hK5 inh, STAT3 act-1)
Cn1ncc(Cl)c1C(=O)N1CCc2ccccc21	STAT3 act-1 155 | STAT3 act-2 140 | NFkB act STAT3ct inactive | STAT1 act inactive
CCc1nnc(NC(=O)c2ccc3c(c2)C(=O)N(CC)C3=O)s1	none
C[C@H](CO)N1C[C@H](C)[C@@H](CN(C)S(=O)(=O)c2cn(C)cn2)Oc2c(NC(=O)Nc3ccc4c(c3)OCO4)cccc2C1=O	none (no result: FXIIa inh 1536, FXIa inh 1536, thrombin 1536, hK5 inh, STAT3 act-1)
COc1ccc(N2CCN(c3nccs3)CC2)cc1	none (no result: FXIIa inh 1536, FXIa inh 1536, thrombin 1536, hK5 inh, STAT3 act-1)
CCC(C)C(=O)Nn1c(C2CC2)nc2cc(OC)c(OC)cc2c1=O (stereo unspecified)	none
CCn1c(CSc2ncccn2)nnc1SCC(=O)N1CCc2ccccc21	STAT3 act-1 148.4 | STAT3 act-2 inactive | NFkB act STAT3ct inactive | STAT1 act inactive
Brc1ccc2ncnc(Nc3cccc4ccccc34)c2c1	AHR activator 59, STAT3 act-1 147 | STAT3 act-2 163 | NFkB act STAT3ct inactive | STAT1 act inactive
